In ChEMBL document CHEMBL4622925, “N1-Substituted benzimidazole scaffold for farnesoid X receptor (FXR) agonists accompanying prominent selectivity against vitamin D receptor (VDR)” (Bioorg Med Chem, 2020):
pEC50, pIC50: −log10 of the molar value.

Columns and labels:
Vitamin D3 receptor = target: T1, Vitamin D3 receptor (Homo sapiens, UniProt P11473); assay: Antagonist activity at human VDR transfected in HEK293T cells measured after 24 hrs by luciferase reporter gene assay; format: cell-based, HEK-293T
T1 sequence (P11473 whole entry): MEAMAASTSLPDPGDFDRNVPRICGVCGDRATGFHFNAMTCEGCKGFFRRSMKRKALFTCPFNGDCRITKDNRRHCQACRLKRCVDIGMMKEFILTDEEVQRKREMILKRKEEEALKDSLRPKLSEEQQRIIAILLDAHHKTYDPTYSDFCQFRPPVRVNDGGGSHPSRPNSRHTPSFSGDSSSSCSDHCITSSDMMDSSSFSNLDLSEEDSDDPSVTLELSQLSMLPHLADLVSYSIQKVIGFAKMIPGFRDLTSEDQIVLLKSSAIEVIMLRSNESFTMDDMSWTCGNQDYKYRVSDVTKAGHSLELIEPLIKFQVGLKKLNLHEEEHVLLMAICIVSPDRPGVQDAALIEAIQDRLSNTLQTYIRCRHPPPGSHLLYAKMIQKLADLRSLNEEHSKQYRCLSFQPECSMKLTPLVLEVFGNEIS

Bile acid receptor [1] = target: T2, Bile acid receptor (Homo sapiens, UniProt Q96RI1); assay: Agonist activity at human FXR expressed in human HuH7 cells by luciferase reporter gene assay; format: cell-based, Huh-7
T2 sequence (Q96RI1 whole entry): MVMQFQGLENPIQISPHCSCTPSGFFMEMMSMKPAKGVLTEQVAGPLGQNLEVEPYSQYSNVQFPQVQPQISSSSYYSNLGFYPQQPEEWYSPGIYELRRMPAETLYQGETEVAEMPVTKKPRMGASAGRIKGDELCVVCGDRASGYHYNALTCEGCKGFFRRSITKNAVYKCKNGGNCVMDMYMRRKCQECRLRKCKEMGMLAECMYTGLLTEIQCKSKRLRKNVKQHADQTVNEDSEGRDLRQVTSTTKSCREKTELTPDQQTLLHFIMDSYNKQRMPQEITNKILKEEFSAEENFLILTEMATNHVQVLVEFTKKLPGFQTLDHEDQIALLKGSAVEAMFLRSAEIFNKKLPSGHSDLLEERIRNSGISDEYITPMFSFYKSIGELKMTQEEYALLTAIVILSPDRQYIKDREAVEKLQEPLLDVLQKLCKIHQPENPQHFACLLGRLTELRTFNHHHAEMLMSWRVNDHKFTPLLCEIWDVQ

HEK-293T = assay: Cytotoxicity against human HEK293T cells assessed as cell viability by MTT assay; format: cell-based
Bile acid receptor [2] = target: T2, Bile acid receptor; assay: Agonist activity at GST-fused FXR-LBD (unknown origin) incubated with Fluorecein-SRC2-2 coactivator peptide as substrate by TR-FRET assay
Huh-7 = assay: Cytotoxicity against human HuH7 cells assessed as cell viability by MTT assay; format: cell-based
[3] = Cytotoxicity against mouse ST-2 cells assessed as cell viability upto 5 uM incubated for 12 days by WST-8 assay; format: cell-based; settings: 288 h
In short: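 ST-2 mesenchymal stem cells kept 12 days in RPMI-1640 medium containing compound at 0–10 μM. Viability read by WST-8 assay and expressed relative to untreated (0 μM) cells set as 100%. Means ± S.D., n=5.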

Compound | pIC50 (Vitamin D3 receptor) | pEC50 (Bile acid receptor [1]) | Activity (HEK-293T) | pEC50 (Bile acid receptor [2]) | Activity (Huh-7) | Activity [3]
CC(C)c1onc(-c2c(Cl)cccc2Cl)c1COc1ccc(/C=C/c2cccc(C(=O)O)c2)c(Cl)c1 | < 5.00 |  |  |  |  | 
CC(C)c1onc(-c2c(Cl)cccc2Cl)c1COc1ccc(-c2nc3ccc(C(=O)O)cc3n2CC(C)(C)C)cc1 |  | 7.89 | Toxic | 7.61 | Toxic | 
CC(C)c1onc(-c2c(Cl)cccc2Cl)c1COc1ccc(-c2nc3cc(C(=O)O)ccc3n2C)cc1 |  |  | Toxic |  | Toxic | 
CC(C)c1onc(-c2c(Cl)cccc2Cl)c1COc1ccc(-c2nc3ccc(C(=O)O)cc3n2C(C)C)cc1 |  |  | Toxic |  | Toxic | 
CC(C)c1onc(-c2c(Cl)cccc2Cl)c1COc1ccc(-c2nc3ccc(C(=O)O)cc3n2CC2CCCCC2)c(Cl)c1 |  |  | Toxic |  | Toxic | 
CCCn1c(-c2ccc(OCc3c(-c4c(Cl)cccc4Cl)noc3C(C)C)cc2)nc2ccc(C(=O)O)cc21 |  |  | Toxic |  | Toxic | 
CC(C)c1onc(-c2c(Cl)cccc2Cl)c1COc1ccc(-c2nc3ccc(C(=O)O)cc3n2C2CCC2)cc1 |  |  | Toxic |  | Toxic | 
CCCC(CCC)n1c(-c2ccc(OCc3c(-c4c(Cl)cccc4Cl)noc3C(C)C)cc2)nc2ccc(C(=O)O)cc21 | < 5.00 |  | Toxic |  | Toxic | 
CCC(CC)n1c(-c2ccc(OCc3c(-c4c(Cl)cccc4Cl)noc3C(C)C)cc2Cl)nc2ccc(C(=O)O)cc21 |  | 8.80 | Toxic | 7.67 | Toxic | 
CC(C)c1onc(-c2c(Cl)cccc2Cl)c1COc1ccc(-c2nc3ccc(C(=O)O)cc3n2CC2CCCCC2)cc1 |  |  | Toxic |  | Toxic | Non-Toxic
CC(=O)N1CCC(n2c(-c3ccc(OCc4c(-c5c(Cl)cccc5Cl)noc4C(C)C)cc3)nc3ccc(C(=O)O)cc32)CC1 | < 5.00 |  | Toxic |  | Toxic | 
CCC(CC)n1c(-c2ccc(OCc3c(-c4c(Cl)cccc4Cl)noc3C(C)C)cc2)nc2ccc(C(=O)O)cc21 |  |  | Toxic |  | Toxic | Non-Toxic
CCC(CC)n1c(-c2ccc(OCc3c(-c4c(Cl)cccc4Cl)noc3C(C)C)cc2F)nc2ccc(C(=O)O)cc21 | < 5.00 |  | Toxic |  | Toxic | 
CCn1c(-c2ccc(OCc3c(-c4c(Cl)cccc4Cl)noc3C(C)C)cc2)nc2ccc(C(=O)O)cc21 |  |  | Toxic |  | Toxic | 
CC(C)c1onc(-c2c(Cl)cccc2Cl)c1COc1ccc(-c2nc3ccc(C(=O)O)cc3n2C2CCCC2)cc1 |  |  | Toxic |  | Toxic | 
CC(C)c1onc(-c2c(Cl)cccc2Cl)c1COc1ccc(-c2nc3ccc(C(=O)O)cc3n2C2CCCCC2)cc1 |  |  | Toxic |  | Toxic | 
CC(C)c1onc(-c2c(Cl)cccc2Cl)c1COc1ccc(-c2nc3ccc(C(=O)O)cc3n2C2CC2)cc1 |  |  | Toxic |  | Toxic | 
CC(C)c1onc(-c2c(Cl)cccc2Cl)c1COc1ccc(-c2nc3ccc(C(=O)O)cc3n2C)cc1Cl |  |  | Toxic |  | Toxic | 
CC(C)c1onc(-c2c(Cl)cccc2Cl)c1COc1ccc(-c2nc3ccc(C(=O)O)cc3n2CC2CCCCC2)c(F)c1 |  |  | Toxic |  | Toxic | 
CC(C)c1onc(-c2c(Cl)cccc2Cl)c1COc1ccc(-c2nc3ccc(C(=O)O)cc3n2CC2CC2)cc1 |  |  | Toxic |  | Toxic | 
CC(=O)C1CCC(Cn2c(-c3ccc(OCc4c(-c5c(Cl)cccc5Cl)noc4C(C)C)cc3)nc3ccc(C(=O)O)cc32)CC1 (stereo not drawn) | < 5.00 |  | Toxic |  | Toxic | 
CC(C)c1onc(-c2c(Cl)cccc2Cl)c1COc1ccc(-c2nc3ccc(C(=O)O)cc3n2C)cc1 |  |  | Toxic |  | Toxic | 
CC(C)c1onc(-c2c(Cl)cccc2Cl)c1COc1ccc(-c2nc3ccc(C(=O)O)cc3n2C)c(Cl)c1 |  |  | Toxic |  | Toxic | 
CC(C)c1onc(-c2c(Cl)cccc2Cl)c1COc1ccc(-c2nc3ccc(C(=O)O)cc3n2Cc2ccc(F)cc2)cc1 |  |  | Toxic |  | Toxic | 
CC(C)c1onc(-c2c(Cl)cccc2Cl)c1COc1ccc(-c2nc3ccc(C(=O)O)cc3n2C2CCCCCC2)cc1 |  |  | Toxic |  | Toxic | 
CC(C)c1onc(-c2c(Cl)cccc2Cl)c1COc1ccc(-c2nc3ccc(C(=O)O)cc3n2-c2ccc(F)cc2)cc1 |  |  | Toxic |  | Toxic | 
CC(C)Cn1c(-c2ccc(OCc3c(-c4c(Cl)cccc4Cl)noc3C(C)C)cc2)nc2ccc(C(=O)O)cc21 |  |  | Toxic |  | Toxic | 
